Laboratory results reported in article PMC3717983 (Journal of medicinal chemistry, 2013).
Like-named read-outs stand apart in the source and are kept apart here. Marks after values point to notes of the source that are not given here.

Experiments:
Type in all cases: biochemical
[1] = target: R97A thrombin (Homo sapiens, UniProt P00734, R456A); experiment: Inhibition of recombinant thrombin, S2238 hydrolysis assay; settings: overnight 25 °C
How it was run: (§1)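 Recombinant wild-type and Ala-mutant thrombins were made in […] form by PCR mutagenesis, expressed in BHK cells, HPC4 immunoaffinity-purified and activated. Active-site concentration came from amidolytic assay and antithrombin titration. Enzyme (1.5–7.5 nM final) was incubated with test compound overnight at 25 °C in pH 7.4 Tris buffer. S2238 was added and initial rate read at 405 nm. At least 9–10 concentrations were fitted by logistic equation for apparent IC50, HS, Y0 and YM. Mutant IC50 is expressed relative to recombinant wild type.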

[2] = tested on: human plasma; experiment: Human plasma clotting assay, activated partial thromboplastin time
How it was run: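 APTT on a fibrometer using a one-stage recalcification assay. Citrated human plasma, test compound or vehicle, and pre-warmed 0.2% ellagic acid were mixed and incubated 4 min. Clotting was started with 25 mM CaCl2 at 37 °C and clotting time recorded. Run in duplicate. A quadratic trend line gave the concentration that doubles APTT.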

[3] = target: K236A thrombin (Homo sapiens, UniProt P00734, K611A); experiment: Inhibition of recombinant thrombin, S2238 hydrolysis assay; settings: overnight 25 °C
How it was run: as §1

[4] = target: T1, human α-thrombin (Homo sapiens, UniProt P00734)
How it was run: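 Human α-thrombin (5 nM) was preincubated with fixed test compound concentrations (0–9.90 μM), either overnight at 25 °C or 2 h at 37 °C, in 20 mM Tris-HCl pH 7.4 with 100 mM NaCl, 2.5 mM CaCl2 and 0.1% PEG8000. Initial rates of Spectrozyme TH hydrolysis (2–80 μM) were read at 405 nm, at under 10% substrate consumption. Standard Michaelis-Menten fit gave KM and VMAX.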

[5] = target: K235A thrombin (Homo sapiens, UniProt P00734, K610A); experiment: Inhibition of recombinant thrombin, S2238 hydrolysis assay; settings: overnight 25 °C
How it was run: as §1

[6] = target: R165A thrombin (Homo sapiens, UniProt P00734, R533A); experiment: as above; settings: overnight 25 °C
How it was run: as §1

[7] = target: R175A thrombin (Homo sapiens, UniProt P00734, R543A); experiment: as above; settings: overnight 25 °C
How it was run: as §1

[8] = target: T1, human α-thrombin; settings: pH 7.4, 25 °C, Spectrozyme TH
[9] = target: R173A thrombin (Homo sapiens, UniProt P00734, R541A); experiment: Inhibition of recombinant thrombin, S2238 hydrolysis assay; settings: overnight 25 °C
How it was run: as §1

[10] = target: recombinant wild-type thrombin (rWT) (Homo sapiens, UniProt P00734); experiment: as above; settings: overnight 25 °C
How it was run: as §1

[11] = target: T1, human α-thrombin; experiment: Thrombin inhibition by 9a in presence of exosite 1 or exosite 2 ligands
[12] = target: R101A thrombin (Homo sapiens, UniProt P00734, R461A); experiment: Inhibition of recombinant thrombin, S2238 hydrolysis assay; settings: overnight 25 °C
How it was run: as §1

[13] = target: R93A thrombin (Homo sapiens, UniProt P00734, R452A); experiment: as above; settings: overnight 25 °C
How it was run: as §1

[14] = target: K169A thrombin (Homo sapiens, UniProt P00734, K537A); experiment: as above; settings: overnight 25 °C
How it was run: as §1

[15] = target: R126A thrombin (Homo sapiens, UniProt P00734, R486A); experiment: as above; settings: overnight 25 °C
How it was run: as §1

[16] = tested on: human plasma; experiment: Human plasma clotting assay, prothrombin time; settings: citrated human plasma
How it was run: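 PT on a fibrometer using a one-stage recalcification assay. Test compound or vehicle was mixed with citrated human plasma and incubated 30 s at 37 °C. Pre-warmed reconstituted thromboplastin was then added and clotting time recorded. Run in duplicate. A quadratic trend line gave the concentration that doubles PT.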

[17] = target: R233A thrombin (Homo sapiens, UniProt P00734, R608A); experiment: Inhibition of recombinant thrombin, S2238 hydrolysis assay
How it was run: as §1

[18] = target: K240A thrombin (Homo sapiens, UniProt P00734, K615A); experiment: as above; settings: overnight 25 °C
How it was run: as §1

[19] = [9a] 0.63 μM, 2 hr incubation at 37°C
[20] = [9a] 0.63 μM, overnight incubation at 25°C
[21] = [9a] 1.53 μM, 2 hr incubation at 37°C
[22] = [9a] 1.80 μM, overnight incubation at 25°C
[23] = [9a] 3.60 μM, 2 hr incubation at 37°C
[24] = [9a] 3.60 μM, overnight incubation at 25°C
[25] = [9a] 9.90 μM, 2 hr incubation at 37°C
[26] = Heparin (UFH) 4.2 μM, overnight 25 °C
[27] = Heparin (UFH) 25.0 μM, overnight 25 °C
[28] = Heparin (UFH) 42.6 μM, overnight 25 °C
[29] = Hirugen peptide (HirP) 5 nM, overnight 25 °C
[30] = Hirugen peptide (HirP) 15 nM, overnight 25 °C
[31] = Octasaccharide H8 1.0 μM, overnight 25 °C
[32] = Octasaccharide H8 3.0 μM, overnight 25 °C
[33] = Octasaccharide H8 10 μM, overnight 25 °C
[34] = Octasaccharide H8 20 μM, overnight 25 °C
[35] = γ′-Fibrinogen peptide (FibP) 0.2 μM, overnight 25 °C
[36] = γ′-Fibrinogen peptide (FibP) 0.65 μM, overnight 25 °C
[37] = γ′-Fibrinogen peptide (FibP) 2.0 μM, overnight 25 °C
[38] = γ′-Fibrinogen peptide (FibP) 6.5 μM, overnight 25 °C

In the case of CCOC(=O)c1c(C)oc2cc(OC)c(OCc3oc4cc(OC)c(OCc5oc6cc(OC)c(OS(=O)(=O)[O-])cc6c5C(=O)OCC)cc4c3C(=O)OCC)cc12.[Na+] [9a], the HS [1] is reported as 2.6 ± 0.5, the ΔY [1] is reported as 47 ± 3% and the “times less potent in plasma anticoagulation than sulfated LMWLs” value ([2]; LMWLs from ref 15) is reported as 10 times. For the same compound, the “concentration required for a 2-fold increase in APTT” value ([2]; citrated human plasma) was 139 µM, the HS [3] was 3.0 ± 0.3 and the ΔY [3] was 52 ± 1%. For the same compound, the “reduction in KM and VMAX” value ([4]; 25 °C) was 0.86–1.2 fold per μM, the “reduction in KM and VMAX” value ([4]; 37 °C) was 0.4–0.6 fold per μM and the Km ([4]; [9a] 0.36 μM, overnight incubation at 25°C) was 11.1 ± 2.5 µM. It also gave a Km [4, 19] of 6.7 ± 2.3 µM, a VMAX [4, 19] of 72 ± 8 mAU/min and a Km [4, 20] of 7.7 ± 1.3 µM. For the same compound, the VMAX [4, 20] was 69 ± 3 mAU/min, the Km [4, 21] was 2.2 ± 0.8 µM and the VMAX [4, 21] was 30 ± 2 mAU/min. For the same compound, the Km [4, 22] was 3.2 ± 0.5 µM, the VMAX [4, 22] was 35 ± 1 mAU/min and the Km [4, 23] was 2.7 ± 0.6 µM. For the same compound, the VMAX [4, 23] was 25 ± 1 mAU/min, the Km [4, 24] was 3.1 ± 0.6 µM and the VMAX [4, 24] was 19 ± 1 mAU/min. For the same compound, the Km [4, 25] was 1.9 ± 0.6 µM, the VMAX [4, 25] was 15 ± 0.8 mAU/min and the “mechanism of thrombin inhibition” value ([4]; both incubation conditions) was “primarily uncompetitive”. For the same compound, the ΔY [5] was 50 ± 1%, the HS [6] was 1.1 ± 0.3 and the ΔY [6] was 61 ± 8%. For the same compound, the ΔY [7] was 37 ± 3%, the logIC50 [8] was −6.17 ± 0.03 and the HS [9] was 2.4 ± 0.7. For the same compound, the ΔY [9] was 62 ± 8%, the HS [10] was 3.4 ± 0.5 ^b and the ΔY [10] was 49 ± 2%. For the same compound, the logIC50 ([11]; 0 μM competitor) was −6.17 ± 0.03, the ΔY ([11]; 0 μM competitor) was 79 ± 9% and the HS [11, 26] was 2.2 ± 0.4. It also gave a ΔY [11, 26] of 71 ± 7%, an HS ([11]; Heparin (UFH) 12.8 μM, overnight 25 °C) of 1.8 ± 0.2 and an HS [11, 27] of 1.7 ± 0.2. For the same compound, the ΔY [11, 27] was 81 ± 10%, the HS [11, 28] was 1.2 ± 0.2 and the ΔY [11, 28] was ~90 ^c %. The ΔY ([11]; Hirugen peptide (HirP) 3 nM, overnight 25 °C) was 44 ± 2%, the HS [11, 29] was 2.4 ± 0.3 and the ΔY [11, 29] was 46 ± 2%. The HS [11, 30] was 3.0 ± 0.7, the ΔY [11, 30] was 43 ± 1% and the HS [11, 31] was 2.3 ± 0.3. The ΔY [11, 31] was 58 ± 3%, the HS [11, 32] was 2.6 ± 0.6 and the ΔY [11, 32] was 54 ± 4%. The HS [11, 33] was 2.8 ± 0.4, the ΔY [11, 33] was 50 ± 2% and the HS [11, 34] was 2.6 ± 0.5. It also gave a ΔY [11, 34] of 49 ± 2%, an HS [11, 35] of 2.4 ± 0.3 and a ΔY [11, 35] of 73 ± 8%. For the same compound, the HS [11, 36] was 2.1 ± 0.3, the ΔY [11, 36] was 71 ± 8% and the HS [11, 37] was 3.3 ± 0.6. The ΔY [11, 37] was 67 ± 4%, the HS [11, 38] was 2.1 ± 0.6 and the ΔY [11, 38] was 65 ± 7%. For the same compound, the HS [12] was 2.1 ± 0.6, the ΔY [12] was 55 ± 6% and the HS [13] was 1.8 ± 0.3. The ΔY [13] was 66 ± 6%, the HS [14] was 2.1 ± 0.2 and the ΔY [14] was 59 ± 3%. The HS [15] was 1.8 ± 0.5, the ΔY [15] was 65 ± 11% and the “concentration required for a 2-fold increase in PT” value [16] was 568 µM. The “fold loss in potency (defect) vs recombinant wild-type” value ([17]; Arg233Ala thrombin) was ~ 3 fold, the ΔY ([17]; R233A, overnight 25 °C) was 44 ± 2% and the HS [18] was 2.3 ± 0.4. It also gave a ΔY [18] of 49 ± 3%.
